Test [1] deals with Canis familiaris. Put plainly: Activity for gastric antisecretory activity in dogs by intrapouch administration and the value ranges between 0.083-0.094. The test is classed as functional. Particulars: Canis lupus familiaris, Stomach. The gist of the method:
(§1)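 Adult female beagles (6-11 kg) with innervated Pavlov pouches, fasted 24 h with water available. Prostaglandin in isosmotic phosphate buffer pH 7.4 (≤20% ethanol) or vehicle given into the pouch via Thomas cannula after a 30-min basal collection. Canned food fed 30 min later. Juice collected at 30-min intervals for 4 h; acid output = volume × acidity.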

The subject of test [2] is Rattus norvegicus. Put plainly: Activity for diarrheagenic effect in rats by intragastric administration and the value ranges between 106-698. The test is classed as functional. Particulars: po. The gist of the method: (§2)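 Adult male Charles River rats (210–230 g), individually housed, fasted 24 h with water ad libitum. Logarithmically graded prostaglandin doses given orally (intragastric), N = 6-12 per group. Diarrhea scored all-or-none over 8 h after dosing. Prostaglandin stock 1 mg/mL in absolute ethanol, diluted in phosphate buffer pH 7.4 to at most 20% ethanol.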

Test [3] relates to Canis familiaris. Put plainly: Activity for gastric antisecretory activity in dogs by intrapouch administration and the value ranges between 63.2-76.9. Particulars: Canis lupus familiaris, Stomach. The test is classed as functional. The method, boiled down:
as §1

Test [4] has as its system Rattus norvegicus. Briefly: Activity for diarrheagenic effect in rats by intragastric administration. The test is classed as functional. Particulars: po. The gist of the method: as §2
Test [5] concerns Canis familiaris. Put plainly: Activity for gastric antisecretory activity in dogs by intrapouch administration and the value ranges between 0.06-0.12. The test is classed as functional. Particulars: Canis lupus familiaris, Stomach. The gist of the method: as §1
Test [6] relates to Rattus norvegicus. Briefly: Activity for diarrheagenic effect in rats by intragastric administration and the value ranges between 947-1848. The test is classed as functional. Particulars: po. The method, boiled down:
as §2

The subject of test [7] is Canis familiaris. Briefly: Activity for gastric antisecretory activity in dogs by intrapouch administration. Format: functional. To be noted: Canis lupus familiaris, Stomach. The gist of the method:
as §1

In test [8] the test system is Canis familiaris. Briefly: Activity for gastric antisecretory activity in dogs by intrapouch administration and the value ranges between 0.069-0.096. The test is classed as functional. Particulars: Canis lupus familiaris, Stomach. The method, boiled down: as §1
Test [9] concerns Rattus norvegicus. Put plainly: Activity for diarrheagenic effect in rats by intragastric administration and the value ranges between 141-1134. The test is classed as functional. Particulars: po. The method, boiled down: as §2
The test system of test [10] is Canis familiaris. Briefly: No inhibitory activity (3 ug/kg) for gastric antisecretory activity in dogs by intrapouch administration. Format: functional, Canis lupus familiaris, Stomach. The gist of the method: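 Food-stimulated Pavlov-pouch beagles were dosed intrapouch, highest dose tested 3.0 µg/kg, in phosphate buffer pH 7.4 with at most 20% ethanol. Gastric juice was collected at 30-min intervals for 4 h after feeding. Percent reduction of total acid output (volume × acidity) from control was calculated.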

The subject of test [11] is Canis familiaris. Briefly: Activity for gastric antisecretory activity in dogs by intrapouch administration and the value ranges between 0.017-0.032. Format: functional. Particulars: Canis lupus familiaris, Stomach. The gist of the method: as §1
Test [12] concerns Rattus norvegicus. Briefly: Activity for diarrheagenic effect in rats by intragastric administration and the value ranges between 37-77. Format: functional. Particulars: po. The gist of the method: as §2

Consider `COC(=O)CC/C=C\CC[C@H]1C(=O)C[C@@H](O)[C@@H]1/C=C/CC(C)(O)CCC1CC1` (stereo partly drawn), for which the ED50 (commonly the dose at which the effect has come halfway, by size or by number of responders) in the test with Canis familiaris [1] is 0.09 µg/kg; with Rattus norvegicus [2], 273 µg/kg.

For the molecule `COC(=O)CC/C=C\CC[C@H]1C(=O)C[C@@H](O)[C@@H]1/C=C/CC(C)(O)CCC1CCCCC1` (stereo partly drawn), the ED50 in the test with Canis familiaris [3] is 70 µg/kg; with Rattus norvegicus [4], over 3160 µg/kg. `COC(=O)CC/C=C\CC[C@H]1C(=O)C[C@@H](O)[C@@H]1/C=C/CC(C)(O)CCC1CCCC1` (stereo partly drawn): the ED50 was determined as 0.09 µg/kg in the test with Canis familiaris [5] and 1310 µg/kg in the test with Rattus norvegicus [6]. For `COC(=O)CC/C=C\CC[C@H]1C(=O)C[C@@H](O)[C@@H]1/C=C/CC(C)(O)CCC1CCCCCC1` (stereo partly drawn), the ED50 with Canis familiaris [7] was about 95 µg/kg; in the test on Rattus norvegicus [4] it was over 3160 µg/kg. For the molecule `COC(=O)CC/C=C\CC[C@H]1C(=O)C[C@@H](O)[C@@H]1/C=C/CC(C)(O)CCC1CCC1` (stereo partly drawn), the ED50 was determined as 0.09 µg/kg in the test on Canis familiaris [8] and 316 µg/kg in the test on Rattus norvegicus [9]. Take `COC(=O)CC/C=C\CC[C@H]1C(=O)C[C@@H](O)[C@@H]1/C=C/CC(C)(O)CCCCO` (stereo partly drawn): the Inhibition (as a rule, the drop in the measured response relative to a control, in per cent) in the test with Canis familiaris [10] worked out at 0%.

With `CCCCC(C)(O)C/C=C/[C@H]1[C@H](O)CC(=O)[C@@H]1CC/C=C\CCC(=O)OC` (stereo partly drawn) [ENISOPROST], the ED50 with Canis familiaris [11] was 0.023 µg/kg; with Rattus norvegicus [12] it was 49 µg/kg.

The record behind these values is ChEMBL document CHEMBL1124453, “18-cycloalkyl analogues of enisoprost” (1989).
